Article PMC11629119 (Pharmacology Research & Perspectives, 2024)
Values joined by “and” are separate entries in the source; they are usually repeats but may differ in a detail not shown here. Identical values can stand only once. “Also recorded” adds a separate entry of the source. Marks after values point to notes of the source that are not given here. Blank lines part the entries; values can stand above or below the compound they belong to.

What was measured:
2D HepaRG = test: Cell viability assay; assay type: cell-based; settings: Homo sapiens
How it was run: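 HepaRG seeded at 2.25 × 10⁵ cells/cm² in 96-well plates 7 days before exposure; plates gas-permeable sealed. Ranges: glycol ethers 10–1000 mM, metabolites 1–25 mM, ethanol 1–600 mM. Highest-concentration solutions neutralised to pH 7.4 with NaOH, filter-sterilised. ATP by CellTiter-Glo luminescence at 48 h and 7 days, as % untreated control. EC50 calculated. N = 3–4 biological repeats, triplicates.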

3D HepaRG [1] = test: Cell viability assay; assay type: cell-based, human; settings: for higher toxicity of metabolite compared to its solvent (EC50, 3D HepaRG): 2‐MPA vs β‐PGME, 2‐MAA vs EGME; for EC50: Homo sapiens, HepaRG
How it was run: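 HepaRG spheroids formed from 3000 cells/well in U-bottom plates, 7 days pre-exposure. Dosing: half the medium replaced with twofold-concentrated compound; plates gas-permeable sealed. Ranges: glycol ethers 10–1000 mM, acid metabolites 1–25 mM, ethanol 1–600 mM; top solutions neutralised to pH 7.4, filtered. ATP by CellTiter-Glo luminescence at 48 h and 7 days, % of untreated control. EC50 calculated. N = 3–4 biological repeats, triplicates.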

[2] = Data derived from Pubchem ref PubChem (nih.gov); cited from earlier work
[3] = TK model parameter; ref Devanthéry et al. [20]; cited from earlier work
[4] = TK model parameter; ref Kerns et al. [54]; cited from earlier work
3D HepaRG [5] = test: Albumin ELISA assay in 3D HepaRG supernatant; assay type: cell-based, human; settings: 3D HepaRG exposed to 16 mM APAP for 48 h; untreated 78.4 ± 22.9 ng/mL
human hepatocytes [6] = settings: EGME; cited from earlier work
CYP2E1 = test: Gene expression q‐RT‐PCR in HepaRG, CYP2E1; assay type: cell-based, human; settings: 7‐day exposure
How it was run: (§1)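 HepaRG seeded at 2.25 × 10⁵ cells/cm² in 96-well plates for 7 days. RNA extracted with Qiazol/TRIzol plus glycogen. Reverse transcription with M-MLV and oligo dT. TaqMan probe qPCR program: 95°C 10 min, then 40 cycles of 95°C 15 s and 60°C 1 min.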

human hepatocytes [7] = settings: EGME, from reported Km and Vmax applying the scaling factors of this study
ADH1C = test: Gene expression q‐RT‐PCR in HepaRG, ADH1C; assay type: cell-based, human; settings: 7‐day exposure
How it was run: as §1

ALDH2 = test: Gene expression q‐RT‐PCR in HepaRG, ALDH2; assay type: cell-based, human; settings: 7‐day exposure
How it was run: as §1

[8] = used for β‐PGME to PG in TK model; ref Gargas et al. [55]; cited from earlier work
[9] = tested on: ADH / ALDH in human liver S9 fraction; test: Inhibition of 2‐MPA formation in S9 incubations; assay type: biochemical; settings: 5 mM β‐PGME, S9, NAD+ only, 45 min
How it was run: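 Human liver S9 (2 mg/mL) in 100 mM potassium phosphate pH 7.4, 3 mM MgCl₂. Substrate 5 mM, chosen below ADH saturation; NAD⁺ as sole cofactor. ADH inhibitor at 50 μM or ALDH inhibitor at 10 μM, final. 5 min preincubation; cofactor starts reaction; 45 min, 37°C, 300 rpm. Stopped with ice-cold acetonitrile. Acid metabolite by HPLC-MS/MS. N = 3, duplicates. One-way ANOVA/Dunnett versus control.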

[10] = plasma binding; measured data derived from literature ref 32; cited from earlier work
[11] = cited from earlier work
[12] = Metabolite formation in the 3D HepaRG liver model; assay type: in vitro ADME, human; settings: human, 3D HepaRG spheroids
How it was run: (§2)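 HepaRG spheroids (79 per well, 2772 cells each) formed 7 days in ultra-low-attachment micro-arrays. Substrate added as threefold concentrate to 5 mM final; 37°C, 5% CO₂, sealed. Supernatant sampled at 1, 15, 30, 45 min and 1, 6, 24 h, acetonitrile-quenched. Metabolite by HPLC-MS/MS. Formation constant from ln concentration versus time over 60 min; CLint per million cells. fu,inc by Kilford method (1.46 × 10⁶ cells/mL); well-stirred CLh. N = 3.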

3D HepaRG [13] = test: Metabolite formation in the 3D HepaRG liver model; assay type: in vitro ADME, human; settings: 3D HepaRG, metabolite formation
How it was run: as §2

[14] = tested on: human liver subcellular fraction (S9); test: S9 fraction incubation, solvent loss and metabolite formation; assay type: in vitro ADME; settings: for In vitro predicted hepatic organ clearance (CL h), CLmetMPA: measured; for Predicted CL h: well‐stirred liver model
How it was run: (§3)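 S9 2 mg/mL, 100 mM phosphate pH 7.4, 3 mM MgCl₂, 1 mM NAD⁺/NADPH; substrate 700 μM, 37°C. Aliquots at 1, 12, 23, 34, 45 min quenched with 2 volumes ice-cold acetonitrile; cofactor-free controls. Elimination or formation constant from slope of ln % parent remaining or ln metabolite versus time; CLint = k × volume / S9 protein. Scaled to CLh with well-stirred model. N = 3, duplicates.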

[15] = as above; assay type: in vitro ADME, human; settings: human, human liver S9 fraction; for microsomal CLint at 700 μM: pH 7.4, CLint, in vitro, S9, measured, 700 μM β‐PGME; for CLint scaled at 700 μM: pH 7.4, Predicted CL int, in vivo
How it was run: as §3

[16] = tested on: human liver subcellular fraction (S9); test: S9 fraction incubation, Michaelis–Menten kinetics β‐PGME to 2‐MPA; assay type: in vitro ADME
How it was run: (§4)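 Human liver S9 (2 mg/mL), 100 mM phosphate pH 7.4, 3 mM MgCl₂, substrate 0.1–8 mM; 1 mM NAD⁺ plus 1 mM NADPH start the reaction after 5 min preincubation. 45 min, 37°C; cofactor-free controls; acetonitrile stop. Metabolite by HPLC-MS/MS. Km/Vmax by nonlinear Michaelis–Menten fit; CLint = Vmax/Km. Scaled via physiological factors; well-stirred model (QH 20.7 mL/min/kg, fu,inc by Hallifax–Houston). N = 3, duplicates.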

[17] = as above; assay type: in vitro ADME, human; settings: human, human liver S9 fraction, pH 7.4
How it was run: as §4

[18] = β‐PGME → 2‐MPA, S9 2 mg/mL, 45 min

Structure (SMILES): COCC(=O)O [2‐MAA, 2‐Methoxyacetic acid, reference compound]
- EC50 (2D HepaRG; 48 h): 31 mM
- EC50 (2D HepaRG; 168 h): 16 mM
- higher toxicity of metabolite compared to its solvent (EC50, 3D HepaRG) (3D HepaRG [1]): ~50 fold
- EC50 (3D HepaRG [1]; 48 h): 11 mM
- EC50 (3D HepaRG [1]; 168 h): 9 mM
- logP [2]: −0.30

Structure (SMILES): COC(C)C(=O)O (stereo not drawn) [2‐MPA, 2‐Methoxypropionic acid]
- EC50 (2D HepaRG; 48 h): 81 mM
- EC50 (2D HepaRG; 168 h): 34 mM
- Urinary excretion rate of 2‐MPA (KMPA) [3]: 0.09 h⁻¹
- higher toxicity of metabolite compared to its solvent (EC50, 3D HepaRG) (3D HepaRG [1]): approximately fourfold; also recorded: approximately four times lower
- EC50 (3D HepaRG [1]; 48 h): 46 mM
- EC50 (3D HepaRG [1]; 168 h): 26 mM
- Permeability coefficient (BBB) (PeMPA) [4]: 0.006 cm/min

- albumin secretion (albumin concentration in medium) (3D HepaRG [5]): 1.78 ± 0.68 ng/mL
Structure (SMILES): CC(=O)Nc1ccc(O)cc1 [APAP, acetaminophen]

Structure (SMILES): COCCO [EGME, 2‐Methoxyethanol]
- V max (human hepatocytes [6]): 61.3 nmol/h/10^6 cells
- expression of CYP2E1 (CYP2E1): not induced
- calculated in vitro CLint (human hepatocytes [7]): 0.62 µL/min/mg
- expression of ADH1C (ADH1C): not induced
- expression of ALDH2 (ALDH2): not induced
- Kinetic constant EGME → EG (ethylene glycol) (CLmetPG) [8]: 0.3 L/h/kg
- logP [2]: −0.80

Structure (SMILES): c1ccc(-c2ccc3nc(-c4ccccc4)cn3c2)cc1 [GA11, 2,6‐diphenylimidazo[1,2‐a]pyridine]
- 2‐MPA formation compared to control incubations ([9]; 10 μM GA11 (ALDH inhibitor)): significantly reduced

- expression of CYP2E1 (CYP2E1): not induced
Structure (SMILES): COCC(C)O (stereo not drawn) [PGME, 1‐Methoxypropan‐2‐ol]
- fu,b [10]: 0.540 ^c 0.540 ^c
- expression of ADH1C (ADH1C): not induced
- expression of ALDH2 (ALDH2): not induced
- EC50 (3D HepaRG [1]; 168 h): 96 mM
- logP [2]: −0.49 −0.49

- expression of CYP2E1 (CYP2E1): not induced
Structure (SMILES): CCO [ethanol]
- expression of ADH1C (ADH1C): not induced
- expression of ALDH2 (ALDH2): not induced

Structure (SMILES): Cc1cn[nH]c1 [fomepizole, 4‐methyl pyrazole]
- 2‐MPA formation compared to control incubations ([9]; 50 μM fomepizole (ADH inhibitor)): significantly reduced

- CLint scaled at 5 mM [12]: 28.2 ± 2.5 mL/min/kg
- hepatocyte CLint at 5 mM [12]: 9.34 ± 0.83 µL/min/1e6 cells
- microsomal CLint at 5 mM [12]: 9.62 ± 0.85 µL/min/mg
- In vitro predicted hepatic organ clearance (CL h), CLmetMPA (3D HepaRG [13]; measured): 0.5442 L/h/kg
- Predicted CL h (3D HepaRG [13]; well‐stirred liver model): 9.07 ± 0.44 mL/min/kg
- In vitro predicted hepatic organ clearance (CL h), CLmetMPA ([14]; S9, metabolite formation): 0.9840 L/h/kg
- Predicted CL h ([14]; S9, metabolite formation): 16.4 ± 0.47 mL/min/kg
- In vitro predicted hepatic organ clearance (CL h), CLmetMPA ([14]; S9, solvent loss): 0.3000 L/h/kg
- clearance ranking based on in vitro predicted CLh values ([14]; overall generated CLh values (S9 and 3D HepaRG), reported clearance rankings): low to medium clearance compound
- microsomal CLint at 700 μM ([15]; metabolite formation): 40.9 ± 5.19 µL/min/mg
- microsomal CLint at 700 μM ([15]; solvent loss): 3.8 ± 2.14 µL/min/mg
- CLint scaled at 700 μM ([15]; S9, metabolite formation): 127 ± 16.1 mL/min/kg
- CLint scaled at 700 μM ([15]; S9, solvent loss): 11.8 ± 6.67 mL/min/kg
- Predicted CL h ([16]; S9, calculated (Vmax/Km), well‐stirred liver model): 0.36 ± 0.05 mL/min/kg
- In vitro predicted hepatic organ clearance (CL h), CLmetMPA ([16]; S9, metabolite formation, calculated (V max/K m)): 0.0216 L/h/kg
- CLint scaled [17]: 0.6 ± 0.09 mL/min/kg
- microsomal CLint [17]: 0.19 ± 0.03 µL/min/mg
Structure (SMILES): COC(C)CO (stereo not drawn) [β‐PGME, 2‐Methoxypropan‐1‐ol]
- excretion of conjugated β‐PGME [11]: 3%
- β‐PGME excreted as 2‐MPA ([11]; published rat studies): more than 60%
- fu,b [10]: 0.540 ^c 0.540 ^c
- Predicted CL h ([14]; S9, solvent loss): 5.00 ± 2.52 mL/min/kg and 5.03 ± 2.52 mL/min/kg
- EC50 (3D HepaRG [1]; 168 h): 86 mM
- logP [2]: −0.49 −0.49
- K m [16, 18]: 5.572 ± 2.171 mM
- V max [16, 18]: 1.04 ± 0.28 nmol/min/mg
